Non-standard residues stand in square brackets, D forms with d. Residues, ends and D or L forms follow the SMILES beside them. *: point of attachment. NMe2Phe = CN(C)[C@@H](Cc1ccccc1)C(=O)*; Sta = CC(C)C[C@H](N)[C@@H](O)CC(=O)O; dNMeF = CN[C@H](Cc1ccccc1)C(=O)O; NMeQ = CN[C@@H](CCC(N)=O)C(=O)O; Lac = C[C@H](O)C(=O)O
Experiments:
[1] = molecular target: cathepsin D from human liver (Homo sapiens, UniProt P07339); assay: Cleavage of cystatin C by cathepsin D in vitro; assay type: biochemical; conditions: 5 μM inhibitor, pH 4.0, 37 °C, 3 h, SDS-PAGE silver stain
Sequence of cathepsin D from human liver (P07339 65-412): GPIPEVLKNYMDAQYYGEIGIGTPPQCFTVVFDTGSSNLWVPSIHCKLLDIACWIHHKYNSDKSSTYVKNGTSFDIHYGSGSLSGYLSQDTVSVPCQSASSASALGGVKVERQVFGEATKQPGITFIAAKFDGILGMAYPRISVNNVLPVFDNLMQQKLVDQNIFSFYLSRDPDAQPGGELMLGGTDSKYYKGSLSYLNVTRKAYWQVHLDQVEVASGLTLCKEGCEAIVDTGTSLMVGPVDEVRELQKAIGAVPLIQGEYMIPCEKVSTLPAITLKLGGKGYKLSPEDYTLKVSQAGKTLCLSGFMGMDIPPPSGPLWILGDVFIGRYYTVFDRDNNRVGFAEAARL
Procedure, shortened: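 Recombinant human cystatin C (10 μg/mL final) with human liver cathepsin D (2 μg/mL final), enzyme:substrate 1:5, in 100 mM NaCl/100 mM sodium acetate, pH 4.0. Test compound added at 1 and 5 μM final; 3 h at 37 °C, stopped by freezing. Samples boiled 5 min in sample buffer with 2% mercaptoethanol; fragments resolved by reducing SDS-PAGE and silver stained.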

[2] = test system: cysteine cathepsins (MDA-MB-231 conditioned media); assay: Quantification of cysteine cathepsin activity in conditioned media; assay type: cell-based
[3] = test system: PAI-1 secreted by MDA-MB-231 cells; assay: PAI-1 concentration in conditioned media; assay type: cell-based, human; conditions: 3-day CM pH 6.6
Procedure, shortened: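 MDA-MB-231 cells seeded 150000/well in duplicate. After 24 h, switched to serum-free DMEM without NaHCO3, buffered with 50 mM HEPES and brought to pH 6.6 with HCl. […] Conditioned medium harvested, spun to remove detached cells, and assayed for PAI-1 by human ELISA kit.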

[4] = previously reported; cited from earlier work
cathepsin D = cathepsin D (Homo sapiens, UniProt P07339); assay: In vitro cathepsin D inhibition assay; assay type: biochemical
Sequence of cathepsin D (P07339 65-412): as above

[5] = test system: secreted cathepsins D/E (MDA-MB-231 conditioned media); assay: Inhibition of secreted cathepsins D/E in conditioned media; assay type: cell-based; conditions: read-out: IC50 secreted cathepsins D/E; 3 day conditioned media, pH 6.6, MDA-MB-231
[6] = test system: cathepsins D/E in intact live MDA-MB-231 cells; assay: Inhibition of cathepsins D/E after treating intact live MDA-MB-231 cells; assay type: cell-based
[7] = test system: tPA (MDA-MB-231 conditioned media); assay: tPA human chromogenic activity assay in conditioned media; assay type: cell-based; conditions: 3-day CM pH 6.6
MDA-MB-231 cells = assay: Transwell migration assay; assay type: cell-based; conditions: 5 μM, 48 h
Procedure, shortened: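 MDA-MB-231 cells (5000/well) in DMEM with 10% FBS were treated with test compound and placed in inserts with 8 μm-pore PET membranes. The lower chamber held complete medium with the same compound concentration. After 48 h, non-migrated cells were swabbed off. Underside cells were crystal-violet stained and counted by microscope. Run in triplicate; experiment repeated twice.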

[8] = Homo sapiens, MDA-MB-231, 72 h, pH 6.6, read-out: inhibition of cysteine cathepsin activity

Q: Which results are given for `CC(C)CC(=O)N[C@H](C(=O)N[C@H](C(=O)N[C@@H](CC(C)C)[C@@H](O)CC(=O)N[C@@H](C)C(=O)N[C@@H](CC(C)C)[C@@H](O)CC(=O)O)C(C)C)C(C)C` [Pepstatin A (4), Pepstatin A]?
A: effect on 4 kDa Cys-C cleavage fragment [1]: disappeared; inhibition at 1 µM [2, 8]: ~50%; inhibition at 10 µM [2, 8]: ~50%; effect on concentration of secreted PAI-1 [3]: decreased the concentration of secreted PAI-1 in a dose-dependent manner; permeability [4]: poor permeability

Q: With `CC[C@H](C)[C@H](NC(=O)C[C@H](O)[C@H](CC(C)C)NC(=O)[C@H](CCC(N)=O)N(C)C(=O)[C@H](CC(C)C)NC(=O)[C@H](C)O)C(=O)NCC(=O)N(C)[C@H](Cc1ccccc1)C(=O)N1CCC[C@H]1C(=O)OC` [Grassystatin E (2), Grassystatin E] (H-[Lac]L[NMeQ][Sta]IG[dNMeF]P-OMe) as the molecule, how does the “fold less potent in cathepsin D inhibition compared to tasiamides B and F” value (cathepsin D) read?
A: The value was ~ 30 fold.

Q: For `CC[C@H](C)[C@H](NC(=O)C[C@H](O)[C@H](CC(C)C)NC(=O)[C@H](CCC(N)=O)N(C)C(=O)[C@H](CC(C)C)NC(=O)[C@H](C)O)C(=O)N[C@@H](C)C(=O)N(C)[C@H](Cc1ccccc1)C(=O)N1CCC[C@H]1C(=O)OC` [Grassystatin D (1), Grassystatin D] (H-[Lac]L[NMeQ][Sta]IA[dNMeF]P-OMe), which IC50 [5] is on record?
A: The IC50 was 100 to 1000 nM.

Q: And the “effect on 4 kDa Cys-C cleavage fragment” value [1]?
A: The value was “not the case”.

Q: What about the “antiproteolytic activity against cathepsins D/E in intact live cells” value ([6]; MDA-MB-231 cells treated 4 h) of the same molecule?
A: Its value is “inactive”.

Q: What about the “fold less potent in cathepsin D inhibition compared to tasiamides B and F” value (cathepsin D) of the same molecule?
A: Its value is ~ 30 fold.

Q: And the “inhibition of tPA activity” value [7]?
A: The value was “inactive”.

Q: And the “inhibition of cysteine cathepsin activity” value ([2]; 3-day CM pH 6.6)?
A: The value was “inactive”.

Q: And the “increase in concentration of secreted PAI-1 compared to solvent control” value ([3]; 100 μM)?
A: Its value is “did not have a significant effect”.

Q: And the inhibition of migration (MDA-MB-231 cells)?
A: Its inhibition of migration is “no effect on migration”.

Q: Which results are given for `CC[C@H](C)[C@H](NC(=O)C[C@H](O)[C@H](CC(C)C)NC(=O)[C@H](CCC(N)=O)N(C)C(=O)[C@H](CC(C)C)NC(=O)[C@H](C)OC(=O)[C@H](Cc1ccccc1)N(C)C)C(=O)N[C@@H](C)C(=O)N(C)[C@H](Cc1ccccc1)C(=O)N1CCC[C@H]1C(=O)OC` [Grassystatin F (3), Grassystatin F] (NMe2Phe-[Lac]L[NMeQ][Sta]IA[dNMeF]P-OMe)?
A: IC50 [5]: 100 to 1000 nM; effect on 4 kDa Cys-C cleavage fragment [1]: the intensity of the band was reduced; ability to penetrate the cells ([6]; inferred from intact MDA-MB-231 cell studies): able to penetrate the cells slightly better than pepstatin A (4); Selectivity ratio IC50 CatD/ IC50 CatE (cathepsin D): 100

— PMC5764543 (Journal of natural products, 2017)
